The list is not random: actives were taken first. Their share in the collection is about 2.8%.
PAFAH1B2 FP inh: PAFAH1B2 (human) inhibition | P68402 | inhibition, % at 3.39 µM | recombinant PAFAH1B2, FP-rhodamine activity probe, fluorescence polarization | 340,000 tested, 1.2% active;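 active = inhibition above the mean of all tested compounds plus 3 SD, cut at about 24% in these data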;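 note: 0% = enzyme with DMSO and 100% = wells lacking PAFAH1B2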
Target sequence (P68402 whole entry, looked up): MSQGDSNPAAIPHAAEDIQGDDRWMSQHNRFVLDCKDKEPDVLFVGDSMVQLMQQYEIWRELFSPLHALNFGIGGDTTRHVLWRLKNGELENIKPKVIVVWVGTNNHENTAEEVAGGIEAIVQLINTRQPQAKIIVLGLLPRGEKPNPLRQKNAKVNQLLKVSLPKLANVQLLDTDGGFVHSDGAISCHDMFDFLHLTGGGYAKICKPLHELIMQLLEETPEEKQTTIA
HTRA1 inhibitor: blocks human HTRA1 serine peptidase; Q92743; recombinant HTRA1, FP-rhodamine activity-based probe, fluorescence polarization; inhibition, % at 5.96 µM; 340,000 tested, 0.5% active; AID 504803; in the data active = inhibition above about 36%;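 note: 0% = enzyme with DMSO and 100% = wells lacking enzyme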
PAFAH2 inh: inhibitors of human PAFAH2; Q99487; recombinant PAFAH2, FP-rhodamine activity probe, fluorescence polarization; inhibition, % at 3.39 µM; 340,000 tested, 0.99% active; AID 492956;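 active = inhibition above the mean over all tested compounds plus 3 SD, cut at about 30% in these data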;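 note: inhibitors block probe labeling of enzyme so polarization drops; 0% = enzyme with DMSO and 100% = wells lacking PAFAH2 protein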
pPAFAH inh: pPAFAH (human) enzyme inhibition | Q13093 | recombinant pPAFAH, FP-rhodamine probe fluorescence polarization | inhibition, % at 3.39 µM | 330,000 tested, 1.5% active | AID 463082;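 active = inhibition above the mean inhibition across the screen plus 3 SD, cut at about 25% in these data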;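 note: inhibitors block binding of the rhodamine activity-based probe so polarization drops; 0% = enzyme with DMSO and 100% = wells lacking pPAFAH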
mABHD4 FP: inhibitors of mouse ABHD4 | Q8VD66 | purified mABHD4, FP-Rh probe fluorescence polarization | 370,000 tested, 0.54% active | inhibition, % at 8.92 µM;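 active = inhibition exceeding the mean over every tested compound plus 3 SD, cut at about 30% in these data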;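 note: 0% = plate median of compound wells and 100% = S159A mutant with DMSO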
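Assay system: mABHD4 protein; medium: HEPES pH 7.0, NaCl, Pluronic buffer; dosing: 8.92 µM, single dose; schedule: 45 min + 60 min at 25 °C; signal: FP readout, ex 525 nm / em 598 nm; read-out: normalized percent inhibition of probe labeling; repeats: single replicate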
PAFAH1B3 inh: inhibitors of human PAFAH1B3; 340,000 tested, 0.28% active; recombinant PAFAH1B3, FP-rhodamine probe, fluorescence polarization; Q15102; inhibition, % at 3.39 µM;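 active = inhibition above the screen-wide average of all tested compounds plus 3 SD, cut at about 25% in these data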;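 note: 0% = enzyme with DMSO only and 100% = wells lacking PAFAH1B3 protein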
Target sequence (Q15102 whole entry, looked up): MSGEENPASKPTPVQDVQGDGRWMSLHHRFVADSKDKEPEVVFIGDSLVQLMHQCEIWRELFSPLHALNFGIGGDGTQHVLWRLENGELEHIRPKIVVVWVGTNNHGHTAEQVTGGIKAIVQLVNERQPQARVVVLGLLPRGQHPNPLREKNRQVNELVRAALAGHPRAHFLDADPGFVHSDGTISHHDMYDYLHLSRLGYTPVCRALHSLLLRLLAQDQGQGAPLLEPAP
* hit, by the source's call; . = not tested or not shown.

SMILES | PAFAH1B2 FP inh | HTRA1 inhibitor | PAFAH2 inh | pPAFAH inh | mABHD4 FP | PAFAH1B3 inh
N#Cc1ccc(CCc2ccccc2)[nH]c1=O | 4 | 6 | 2 | . | -3 | 3
O=C(CN1CCN(S(=O)(=O)c2ccc(Br)cc2)CC1)N/N=C/c1ccncc1 | 29* | 3 | -6 | -7 | 1 | 8
COc1ccc(S(=O)(=O)N2CCOCC2)cc1NC(=O)CN1CCCCCC1 | -2 | 6 | 4 | 0 | -3 | 3
O=C(NNC(=O)C12CC3CC(CC(Cl)(C3)C1)C2)c1csc(N2CCOCC2)n1 | 33* | 2 | 11 | 0 | -8 | 3
COc1ccc(-c2nn(CCC(=O)O)cc2/C=C2\SC(N)=NC2=O)cc1 | 4 | 2 | 3 | -3 | 0 | 16
CCNC(=O)C[C@H]1CC[C@H]2[C@@H](COc3ccc(NC(=O)Nc4ccccc4)cc3C(=O)N2C)O1 | . | . | . | . | 7 | .
O=C(O)c1cc(OCc2ccccc2)cc(OCc2ccccc2)c1 | 29* | -30 | 12 | 23 | 6 | 2
CCc1ccc(-c2cn(C3CCCCC3)c(=S)[nH]2)cc1 | 1 | -2 | 9 | 30* | 25 | 6
COc1ccc(C(=O)c2sc3nc(-c4ccccc4)ccc3c2N)cc1OC | 8 | -5 | 8 | 30* | -1 | 2
CS(=O)(=O)C1=NSC2=NC(=O)/C(=C\c3cccn3-c3ccc(Cl)cc3)C(=N)N21 | 64* | -78 | -9 | -12 | -108 | 5
Cc1nc2ccccc2n1CCOc1ccc([N+](=O)[O-])cc1 | 6 | -2 | -3 | 30* | 0 | 8
Cc1cc(NS(=O)(=O)c2ccc(NC(=O)CSc3nc4sc(C)c(C)c4c(=O)n3Cc3ccco3)cc2)nc(C)n1 | . | . | . | . | -43 | .
CCOc1cc(/C=N/Nc2nc(-c3cccs3)c(NC(C)=O)s2)ccc1O | 1 | 5 | -5 | 25* | 17 | 12
COc1cccc2c1C1(O)C2CCCCCCCCCC12OCCCO2 (stereo not drawn) | 25* | -11 | 11 | . | 0 | 0
CC(=O)NC1=C(NC2CCS(=O)(=O)C2)C(=O)c2ccccc2C1=O (stereo not drawn) | 4 | 2 | -2 | 4 | 4 | 7
O=C(COC(=O)c1c[nH]c2ccccc12)Nc1cccc(F)c1 | -1 | -22 | 81* | 25* | -15 | 9
CC(C)n1nnnc1C1c2ccccc2OCC(=O)N1Cc1cccc(C(F)(F)F)c1 (stereo not drawn) | . | . | . | . | 1 | .
Cc1sc(NC(=O)C2CCCCC2C(=O)O)c(C(N)=O)c1-c1ccc(C(C)(C)C)cc1 (stereo not drawn) | 26* | 3 | 7 | -7 | 11 | -3
O=C(O)c1sccc1SCc1ccc(Cl)cc1Cl | 30* | -14 | 4 | 6 | -3 | 5
O=C(CSc1c2c(nc3ccccc13)CCCC2)NCc1ccco1 | 2 | 2 | -3 | -1 | 3 | 6
O=C(NC(=S)NCc1ccccc1Cl)c1cccs1 | -6 | -35 | -1 | 27* | -20 | 0
COc1ccc(C2CC(c3ccccc3)=NN2c2ccc(Cl)c(C(=O)O)c2)cc1 (stereo not drawn) | 1 | -16 | 7 | 34* | 14 | 10
Cc1nc(N)nc(N)c1/C=C/C(C)(C)c1ccc(Cl)cc1 | 42* | -1 | 6 | . | 25 | 0
Oc1ccc2ccccc2c1N=Nc1ccccc1F | 9 | 7 | -8 | 6 | 5 | -2
COc1ccc(C2CCC3(CCC(=O)N3CCOC(=O)NCc3ccc(Cl)cc3)CC2)cc1 (stereo not drawn) | . | . | . | . | 8 | .
SMILES | PAFAH1B2 FP inh | HTRA1 inhibitor | PAFAH2 inh | pPAFAH inh | mABHD4 FP | PAFAH1B3 inh
COC(=O)c1cnn(-c2ccc(Cl)cc2)c1/C=N/NC(=S)Nc1ccccc1 | . | . | . | . | 3 | .
O=C(O)c1oc2ccccc2c1CSc1ccccn1 | 4 | 10 | 2 | 4 | -6 | 0
CCCCCCCCN1C(=O)[C@@H](CC(=O)NCCCN2CCCC2=O)C[C@@]2(C(=O)OC)C1=C[C@H](COCc1ccccc1)O[C@@H]2C | . | . | . | . | 2 | .
COc1ccc(/C=N/NC(=O)c2ccc(CN3C(=O)c4cccc5cccc3c45)cc2)cc1O | 27* | -49 | -34 | 5 | -27 | 25
CN(C)c1ccsc1C(=O)NNS(=O)(=O)c1ccc(Cl)cc1 | 32* | 8 | 2 | -1 | 8 | 2
CC(=NNC(=O)CSc1nnc(-c2ccccc2)n1-c1ccccc1)c1ccc2ccccc2c1 | . | . | . | . | -5 | .
Cc1nnc(SCc2ccccc2)[nH]c1=O | -1 | 8 | 5 | 34* | 2 | 2
O=C1NC(=O)C2(N1)c1ccccc1-c1ccccc12 | 2 | 2 | 8 | . | -3 | 11
COc1cccc(=O)c2c(C)oc(C)c12 | -2 | 0 | 7 | -3 | 6 | 5
Cc1ccc(SCC(=O)Nc2cc([N+](=O)[O-])ccc2O)cc1 | 82* | -2 | 49* | 6 | 1 | 9
Cc1ccccc1NC(=O)N(C)[C@H]1C[C@H]2c3[nH]c4c(-c5ccccc5)cccc4c3CCN2C(=O)[C@H]1[C@H](C)O | . | . | . | . | 1 | .
COC(=O)c1ccc(OC(=O)N2CCOCC2)cc1 | 4 | -1 | 11 | 21 | -13 | -2
CCCNC(=O)C1CC(=O)N(c2ccc(OCc3ccc(Cl)cc3)cc2)C1 (stereo not drawn) | 30* | 0 | -3 | 9 | -1 | 0
C=CCN1C(=O)[C@H](CC(=O)N2CCSCC2)[C@@]2(C(=O)OCC)CCCC=C12 | . | . | . | . | -1 | .
O=S(=O)(Nc1ccc(Cc2ccncc2)cc1)c1ccc(Br)s1 | 10 | -12 | 3 | 26* | 3 | 10
O=C(N/N=C/C1=C(N2CCOCC2)C(=C\c2ccccc2)/CC1)Nc1ccccc1 | 1 | -3 | -4 | 2 | 9 | 4
COc1ccc(Oc2c(Br)cnn(Cc3cccc4ccccc34)c2=O)cc1 | . | . | . | . | 2 | .
CCCCCCCCN1[C@@H](CC(=O)O)c2cc(C(F)(F)F)ccc2S1(=O)=O | 27* | -14 | 7 | 8 | -11 | 10
CCOc1ccc(Br)cc1S(=O)(=O)Nc1ccc(C(=O)Nc2ccccc2OC)cc1 | -1 | -54 | -4 | 29* | -34 | -6

Bioassay records as filed in PubChem BioAssay.
